Experimental data as given in ChEMBL document CHEMBL1914423, “New imidazo[2,1-b]thiazole derivatives: synthesis, in vitro anticancer evaluation, and in silico studies” (Eur J Med Chem, 2011).

How the values were obtained:
Format in all cases: functional
MCF7 = assay: Anticancer activity against human MCF7 cells after 48 hrs by SRB assay; settings: MCF7, 48 h
In short: (§1)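 NCI five-dose screen. Cells in RPMI 1640 with 5% FBS and 2 mM L-glutamine, seeded at 5000–40,000 cells/well according to doubling time, then pre-incubated 24 h at 37 °C in 5% CO2. Drugs dissolved in DMSO, five concentrations by 10-fold or 1/2-log dilution. Cells fixed with TCA, SRB-stained, A515 read. IC50 solved from [(Ti−Tz)/(C−Tz)]×100 = 50.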

IGROV-1 = assay: Anticancer activity against human IGROV1 cells after 48 hrs by SRB assay; settings: IGROV-1, 48 h; in short: as §1
[1] = Anticancer activity against human Hs 578T cells after 48 hrs by SRB assay; in short: as §1
UO-31 = assay: Anticancer activity against human UO31 cells after 48 hrs by SRB assay; settings: UO-31, 48 h
In short: (§2)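 NCI-60 five-dose mode: cells in RPMI 1640 with 5% FBS and 2 mM glutamine, plated at 5000–40,000 cells/well, and preincubated 24 h, with time-zero plates TCA-fixed. Drug given at five concentrations (10-fold or ½-log serial dilutions). Cold TCA fixation 60 min at 4 °C, SRB stain, Tris solubilization, A515. IC50 taken where [(Ti−Tz)/(C−Tz)]×100 = 50.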

TK-10 = assay: Anticancer activity against human TK10 cells after 48 hrs by SRB assay; settings: TK-10, 48 h; in short: as §2
MDA-MB-468 = assay: Anticancer activity against human MDA-MB-468 cells after 48 hrs by SRB assay; settings: MDA-MB-468, 48 h
M14 = assay: Anticancer activity against human M14 cells after 48 hrs by SRB assay; settings: M14, 48 h; in short: as §1
Malme-3M = assay: Anticancer activity against human MALME-3M cells after 48 hrs by SRB assay; in short: as §1
COLO 205 = assay: Anticancer activity against human COLO205 cells after 48 hrs by SRB assay; settings: COLO 205, 48 h; in short: as §1
HOP-62 = assay: Anticancer activity against human HOP62 cells after 48 hrs by SRB assay; settings: HOP-62, 48 h; in short: as §1
SR = assay: Anticancer activity against human SR cells after 48 hrs by SRB assay; in short: as §2
DU-145 = assay: Anticancer activity against human DU145 cells after 48 hrs by SRB assay; settings: DU-145, 48 h; in short: as §1
SF-268 = assay: Anticancer activity against human SF268 cells after 48 hrs by SRB assay; settings: SF-268, 48 h
NCI-H460 = assay: Anticancer activity against human NCI-H460 cells after 48 hrs by SRB assay; settings: NCI-H460, 48 h
CAKI-1 = assay: Anticancer activity against human Caki1 cells after 48 hrs by SRB assay; settings: CAKI-1, 48 h; in short: as §1
NCI-H23 = assay: Anticancer activity against human NCI-H23 cells after 48 hrs by SRB assay; settings: NCI-H23, 48 h
NCI-H226 = assay: Anticancer activity against human NCI-H226 cells after 48 hrs by SRB assay; settings: NCI-H226, 48 h
HT-29 = assay: Anticancer activity against human HT-29 cells after 48 hrs by SRB assay; settings: HT-29, 48 h; in short: as §1
PC-3 = assay: Anticancer activity against human PC3 cells after 48 hrs by SRB assay; settings: PC-3, 48 h
SK-MEL-28 = assay: Anticancer activity against human SK-MEL-28 cells after 48 hrs by SRB assay; settings: SK-MEL-28, 48 h
RXF 393 = assay: Anticancer activity against human RXF393 cells after 48 hrs by SRB assay; settings: RXF 393, 48 h
T47D = assay: Anticancer activity against human T47D cells after 48 hrs by SRB assay; in short: as §2
SN12C = assay: Anticancer activity against human SN12C cells after 48 hrs by SRB assay
NCI-H322M = assay: Anticancer activity against human NCI-H322M cells after 48 hrs by SRB assay
EKVX = assay: Anticancer activity against human EKVX cells after 48 hrs by SRB assay; in short: as §1
SF-295 = assay: Anticancer activity against human SF295 cells after 48 hrs by SRB assay; settings: SF-295, 48 h
OVCAR-8 = assay: Anticancer activity against human OVCAR8 cells after 48 hrs by SRB assay; settings: OVCAR-8, 48 h
HL-60(TB) = assay: Anticancer activity against human HL-60(TB) cells after 48 hrs by SRB assay; settings: HL-60, 48 h
In short: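 NCI-60 five-dose screen. Cells grown in RPMI 1640 with 5% FBS and 2 mM L-glutamine, seeded at 5000–40,000 cells/well, and held 24 h at 37 °C and 5% CO₂ before drug. DMSO stocks were diluted into five concentrations (10-fold or ½-log steps). Settled suspension cells were fixed with cold TCA, SRB-stained, and read at 515 nm. […] was taken where [(Ti−Tz)/(C−Tz)]×100 = 50.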

[2] = read-out: LC50 (the source's name)

O=C(NCCNc1nccc(-c2c(-c3cccc(O)c3)nc3sccn23)n1)c1ccccc1
GI50 (MCF7): 3.24 µM | TGI (MCF7): 14.9 µM | CC50 (MCF7; [2]): 46.5 µM | GI50 (IGROV-1): 3.61 µM | TGI (IGROV-1): 50.8 µM | CC50 (IGROV-1; [2]): > 100 µM | GI50 [1]: 4.86 µM | TGI [1]: 38.3 µM | CC50 [1, 2]: > 100 µM | GI50 (UO-31): 12.2 µM | TGI (UO-31): 88.7 µM | CC50 (UO-31; [2]): > 100 µM | GI50 (TK-10): 11.7 µM | TGI (TK-10): 37.1 µM | CC50 (TK-10; [2]): > 100 µM | GI50 (MDA-MB-468): 3.6 µM | TGI (MDA-MB-468): 28.7 µM | CC50 (MDA-MB-468; [2]): > 100 µM | GI50 (M14): 0.434 µM | TGI (M14): 12.3 µM | CC50 (M14; [2]): 37.3 µM | GI50 (Malme-3M): 0.205 µM | CC50 (Malme-3M; [2]): > 100 µM | GI50 (COLO 205): 3.99 µM | TGI (COLO 205): 23.8 µM | CC50 (COLO 205; [2]): > 100 µM | GI50 (HOP-62): 23.5 µM | TGI (HOP-62): 94.2 µM | GI50 (SR): 5.68 µM | TGI (SR): 50 µM | CC50 (SR; [2]): > 100 µM | GI50 (DU-145): 19.7 µM | TGI (DU-145): 68.7 µM | CC50 (DU-145; [2]): > 100 µM | GI50 (SF-268): 15.5 µM | TGI (SF-268): 87 µM | CC50 (SF-268; [2]): > 100 µM | GI50 (NCI-H460): 10.4 µM | TGI (NCI-H460): 27.5 µM | GI50 (CAKI-1): 5.92 µM | TGI (CAKI-1): 29.6 µM | CC50 (CAKI-1; [2]): > 100 µM | GI50 (NCI-H23): 10 µM | TGI (NCI-H23): 30.7 µM | GI50 (NCI-H226): 7.95 µM | TGI (NCI-H226): 45.3 µM | GI50 (HT-29): 6.79 µM | TGI (HT-29): 38.3 µM | CC50 (HT-29; [2]): > 100 µM | GI50 (PC-3): 11.9 µM | TGI (PC-3): 65.7 µM | CC50 (PC-3; [2]): > 100 µM | GI50 (SK-MEL-28): 0.336 µM | TGI (SK-MEL-28): 99.1 µM | CC50 (SK-MEL-28; [2]): > 100 µM | GI50 (RXF 393): 4.14 µM | TGI (RXF 393): 22.2 µM | CC50 (RXF 393; [2]): 98.1 µM | GI50 (T47D): 11 µM | TGI (T47D): 49 µM | CC50 (T47D; [2]): > 100 µM | GI50 (SN12C): 9.04 µM | TGI (SN12C): 38.4 µM | CC50 (SN12C; [2]): > 100 µM | GI50 (NCI-H322M): 26.3 µM | TGI (NCI-H322M): > 100 µM | CC50 (NCI-H322M; [2]): > 100 µM | GI50 (EKVX): 25 µM | TGI (EKVX): > 100 µM | GI50 (SF-295): 12.9 µM | TGI (SF-295): 38 µM | CC50 (SF-295; [2]): > 100 µM | GI50 (OVCAR-8): 11.1 µM | TGI (OVCAR-8): 78.8 µM | CC50 (OVCAR-8; [2]): > 100 µM | GI50 (HL-60(TB)): 10.2 µM | TGI (HL-60(TB)): 29.6 µM
